These results are taken from ChEMBL document CHEMBL3526003, “Pharmacokinetics of the monohydroxy derivative of oxcarbazepine and its enantiomers after a single intravenous dose given as racemate compared with a single oral dose of oxcarbazepine” (Drug Metab Dispos, 2011).

Series [1] in a line: AUC (0 to 72 hrs) in human at 250 mg, iv administered as single dose by high-performance liquid chromatography. The conditions noted are these: plasma. Format: ADME, organism-based. Also noted: dose 250 mg, time < 72 hr, route intravenous. Summed up:
(§1)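 Pilot ascending-dose study: one healthy subject per level received 150, 200 or 250 mg racemic MHD intravenously as a single dose. Plasma was sampled to 72 h and assayed by non-enantioselective and enantioselective HPLC. AUC(0-72h) was computed by the linear trapezoidal method.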

Series [2] in a line: AUC (0 to 72 hrs) in human at 200 mg, iv administered as single dose by high-performance liquid chromatography. The series is classed as ADME, organism-based. Further details: dose 200 mg, time < 72 hr, route intravenous. Particulars: plasma. Summed up:
as §1

The nature of series [3]: Renal clearance in human at 150 mg, iv administered as single dose by high-performance liquid chromatography. The series is classed as ADME, organism-based, Kidney. The conditions noted are these: in vivo. Summed up: (§2)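 Pilot ascending-dose study: one subject per level received single intravenous racemic MHD (150, 200, 250 mg). Urine was pooled 0–72 h, and unchanged drug was measured by HPLC as percent of dose excreted. Renal clearance was the amount excreted unchanged divided by plasma AUC.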

The nature of series [4]: Total plasma clearance in human at 200 mg, iv administered as single dose by high-performance liquid chromatography. The series is classed as ADME, organism-based. Summed up: (§3)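 Pilot study: single intravenous racemic MHD at 150, 200 or 250 mg, one subject per dose. Plasma was sampled to 72 h and analysed by HPLC. Total plasma clearance was computed as Dose/AUC, with AUC from the linear trapezoidal rule.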

Series [5] can be described thus: Renal clearance in human at 250 mg, iv administered as single dose by high-performance liquid chromatography. Format: ADME, organism-based, Kidney. Particulars: in vivo. Summed up: as §2
Series [6] is described as follows: Renal clearance in human at 200 mg, iv administered as single dose by high-performance liquid chromatography. Format: ADME, organism-based, Kidney. Particulars: in vivo. Summed up:
as §2

Series [7] in a line: Total plasma clearance in human at 150 mg, iv administered as single dose by high-performance liquid chromatography. The series is classed as ADME, organism-based. Summed up:
as §3

Series [8] is described as follows: Total plasma clearance in human at 250 mg, iv administered as single dose by high-performance liquid chromatography. The series is classed as ADME, organism-based. Summed up:
as §3

Series [9] can be described thus: Drug excretion in human urine assessed as total amount of drug eliminated at 200 mg, iv administered as single dose measured for 72 hrs post-dose by high-performance liquid chromatography. The conditions noted are these: read-out: Ae. The series is classed as ADME, organism-based. Summed up: as §2
A short description of series [10]: Drug excretion in human urine assessed as total amount of drug eliminated at 250 mg, iv administered as single dose measured for 72 hrs post-dose by high-performance liquid chromatography. Format: ADME, organism-based. The conditions noted are these: read-out: Ae. Summed up: as §2
Series [11] can be described thus: AUC in human at 250 mg, iv administered as infusion over 30 mins by non-enantiospecific assay based high-performance liquid chromatography. Format: ADME, organism-based. Particulars: plasma. Also noted: time < 0.5 hr, dose 250 mg, route intravenous. Summed up: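 Crossover of 12 healthy adults: 250 mg racemic MHD infused intravenously over 30 min versus a 300 mg oral tablet, with at least one week of washout. Plasma MHD was measured by non-enantioselective HPLC-UV at 210 nm after C18 solid-phase extraction (LOQ 0.1 µmol/L). Bioavailability f was the dose-corrected ratio of oral to intravenous AUC.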

Series [12] can be described thus: Drug excretion in human urine assessed as total amount of drug eliminated at 150 mg, iv administered as single dose measured for 72 hrs post-dose by high-performance liquid chromatography. The series is classed as ADME, organism-based. Particulars: read-out: Ae. Summed up:
as §2

Series [13] is described as follows: AUC (0 to 72 hrs) in human at 150 mg, iv administered as single dose by high-performance liquid chromatography. The series is classed as ADME, organism-based. Further details: dose 150 mg, time < 72 hr, route intravenous. The conditions noted are these: plasma. Summed up: as §1
Series [14] is described as follows: Terminal half life in human urine treated with monohydroxy derivative of OXC at 250 mg, iv administered as infusion over 30 mins by high-performance liquid chromatography. Format: ADME, organism-based. The conditions noted are these: read-out: beta t1/2 (converted). Summed up: (§4)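 250 mg racemic MHD infused intravenously over 30 min to 12 healthy adults. Plasma was drawn at 0 to 30 min and up to 72 h, and urine was fractionated to 72 h. Enantioselective HPLC was used. Renal clearance was Ae/AUC; Vss was CL_T·MRT (AUMC/AUC). Urinary half-life came from log-linear slopes between 4–18 h and 40–64 h.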

The nature of series [15]: Terminal half life in human urine treated with oxcarbazepine at 300 mg, po administered as one-film coated tablet by high-performance liquid chromatography. Format: ADME, organism-based. Particulars: read-out: beta t1/2 (converted). Summed up: (§5)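 300 mg oral tablet given to 12 healthy adults. Urine was collected in fractions up to 72 h and kept at 2–8 °C, then frozen at -20 °C. Analytes were measured by HPLC before and after β-glucuronidase hydrolysis (pH 6.7, 37 °C, about 15 h). Renal clearance was Ae/plasma AUC. Urinary terminal half-life came from log-linear slopes between 4–18 h and 40–64 h.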

A short description of series [16]: Drug excretion in human urine assessed as total amount of drug eliminated treated with oxcarbazepine at 300 mg, po administered as one-film coated tablet by high-performance liquid chromatography. Format: ADME, organism-based. The conditions noted are these: read-out: Ae. Summed up:
as §5

Series [17] in a line: AUC (0 to 32/48 hrs) in human treated with oxcarbazepine at 300 mg, po administered as one-film coated tablet by high-performance liquid chromatography. The conditions noted are these: plasma. Format: ADME, organism-based. Summed up: (§6)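 Healthy adults (6 male, 6 female), single 300 mg film-coated tablet by mouth, fasting, in a randomized two-way crossover with at least one week of washout. Venous heparinized blood was drawn at 0–72 h. Plasma was separated at 2200 g and stored at -80 °C. Non-enantioselective and enantioselective HPLC were used. Cmax/tmax were the observed peak; AUC was by linear trapezoidal rule.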

The nature of series [18]: AUC (0 to 72 hrs) in human treated with monohydroxy derivative of OXC at 200 mg, iv administered as single dose by high-performance liquid chromatography. Format: ADME, organism-based. Further details: time < 72 hr, dose 200 mg, route intravenous. The conditions noted are these: plasma. Summed up: as §1
Series [19] can be described thus: AUC (0 to 72 hrs) in human treated with monohydroxy derivative of OXC at 250 mg, iv administered as single dose by high-performance liquid chromatography. Format: ADME, organism-based. Also noted: dose 250 mg, time < 72 hr, route intravenous. Particulars: plasma. Summed up:
as §1

Series [20] is described as follows: Volume of distribution at steady state in human treated with monohydroxy derivative of OXC at 250 mg, iv administered as infusion over 30 mins by high-performance liquid chromatography. The series is classed as ADME, organism-based. Particulars: in vivo, read-out: Vdss. Summed up:
as §4

A short description of series [21]: Total plasma clearance in human treated with monohydroxy derivative of OXC at 150 mg, iv administered as single dose by high-performance liquid chromatography. Format: ADME, organism-based. Summed up:
as §3

A short description of series [22]: Total plasma clearance in human treated with monohydroxy derivative of OXC at 200 mg, iv administered as single dose by high-performance liquid chromatography. Format: ADME, organism-based. Summed up: as §3
A short description of series [23]: Renal clearance in human treated with oxcarbazepine at 300 mg, po administered as one-film coated tablet by high-performance liquid chromatography. Particulars: in vivo. Format: ADME, organism-based, Kidney. Summed up: as §5
Series [24] is described as follows: Apparent terminal half life in human plasma treated with monohydroxy derivative of OXC at 250 mg, iv administered as infusion over 30 mins by high-performance liquid chromatography. The conditions noted are these: read-out: betat1/2(app) (converted). Format: ADME, organism-based. Summed up: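 Healthy adult volunteers (6 male, 6 female), randomized two-way crossover with at least one week washout; single 250 mg racemic MHD infused i.v. over 30 min. Heparinized plasma sampled 0–30 min then 1–72 h after start of infusion, stored -80 C; enantiomers quantified by enantioselective HPLC.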

Series [25] in a line: Cmax in human treated with oxcarbazepine at 300 mg, po administered as one-film coated tablet by high-performance liquid chromatography. The series is classed as ADME, organism-based. Also noted: dose 300 mg, route oral. The conditions noted are these: in vivo. Summed up:
as §6

Series [26] can be described thus: Total plasma clearance in human treated with monohydroxy derivative of OXC at 250 mg, iv administered as single dose by high-performance liquid chromatography. Format: ADME, organism-based. Summed up: as §3
Series [27] is described as follows: AUC (0 to 72 hrs) in human treated with monohydroxy derivative of OXC at 150 mg, iv administered as single dose by high-performance liquid chromatography. Also noted: dose 150 mg, time < 72 hr, route intravenous. Particulars: plasma. The series is classed as ADME, organism-based. Summed up: as §1
Series [28] can be described thus: Renal clearance in human treated with monohydroxy derivative of OXC at 250 mg, iv administered as infusion over 30 mins by high-performance liquid chromatography. Format: ADME, organism-based, Kidney. The conditions noted are these: in vivo. Summed up: as §4
Series [29] in a line: Tmax in human treated with monohydroxy derivative of OXC at 250 mg, iv administered as infusion over 30 mins by high-performance liquid chromatography. Format: ADME, organism-based. The conditions noted are these: in vivo. Summed up: (§7)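 Healthy adults (6 male, 6 female) in an open randomized two-way crossover with at least one week washout. Venous heparinized plasma was sampled at 0, 5, 10, 15, 20, 25 and 30 min and at 1-72 h after the start of infusion, and stored at -80 C. Analytes were measured by non-enantioselective and enantioselective HPLC. Tmax is the observed time of peak concentration, reported as a median.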

A short description of series [30]: Cmax in human treated with monohydroxy derivative of OXC at 250 mg, iv administered as infusion over 30 mins by high-performance liquid chromatography. Format: ADME, organism-based. Particulars: in vivo. Further details: dose 250 mg, route intravenous. Summed up: as §7
A short description of series [31]: Tmax in human treated with oxcarbazepine at 300 mg, po administered as one-film coated tablet by high-performance liquid chromatography. The series is classed as ADME, organism-based. Particulars: in vivo. Summed up: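 Healthy adults (6 male, 6 female) took a single dose under fasting conditions in an open randomized two-way crossover with at least one week washout. Heparinized plasma was sampled at 0, 1, 2, 3, 4, 6, 8, 10, 24, 32, 48, 56 and 72 h, and stored at -80 C. Analytes were measured by HPLC (UV 210 nm for MHD). Cmax and Tmax are the highest observed concentration and its time relative to dosing.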

The AUC(0-t) is the area under the concentration-time curve up to a stated or last time point. A word on the clearance: it is the rate of elimination divided by the concentration. A low value points to inefficient removal. By AUC is commonly meant the area under the concentration-time curve, a measure of exposure. A higher AUC goes with more exposure. `NC(=O)N1c2ccccc2CC(O)c2ccccc21` (racemic) [LICARBAZEPINE]: the AUC(0-t) at 72 h in series [1] is 280 µM·h; in [2], 142 µM·h; in series [13] it was 109 µM·h. In addition, the results for the CL renal in series [3], in series [5] and in series [6] were 21.8 mL/min, 25 mL/min and 28.3 mL/min, respectively. For the same compound, the results for the clearance in [4], in series [7] and in series [8] were 92 mL/min, 90 mL/min and 58.5 mL/min, respectively. In addition, the dose excreted at 72 h in series [9] was 30.7%; in series [10] it was 42.8%; in series [12], 24.3%. For the same compound, the AUC at 0.5 h in series [11] amounted to 261 µM·h.

As to `NC(=O)N1c2ccccc2C[C@H](O[C@@H]2O[C@H](C(=O)O)[C@@H](O)[C@H](O)[C@H]2O)c2ccccc21`, the figures for the half-life in series [14] and in series [15] were 9.9 h and 10.8 h, respectively. Also, in series [16], the dose excreted was determined as 38.8%.

What is called Cmax is the peak of the concentration-time curve. In series [17], `NC(=O)N1c2ccccc2C[C@H](O)c2ccccc21` [ESLICARBAZEPINE] displayed an AUC at 48 h of 241 µM·h. The figures for the AUC(0-t) at 72 h in [18], in [19] and in series [27] were 92.2 µM·h, 192 µM·h and 69 µM·h, respectively. Also, in [20], the Vd is 45.9 L. Besides, the clearance in series [21] was 71.2 mL/min; in series [22], 71.2 mL/min; in series [26] it was 42.7 mL/min. In [23], the CL renal was 18.3 mL/min. Further, the half-life in series [24] was 10.6 h; in series [15] it was 8.5 h. For the same compound, the concentration in series [25] peaked (Cmax) at 11000 nM. This compound also had a CL renal at 0.5 h in series [28] of 15 mL/min. Besides, the dose excreted in [16] stood at 21.8%.

Broadly, the Tmax is the time from dosing to the highest level. Regarding `NC(=O)N1c2ccccc2[C@@H](O)[C@H](O)c2ccccc21`, the values for the Tmax in series [29] and in series [31] were 8 h and 24 h, respectively. Besides, the Cmax was 200 nM in [25] and 240 nM in series [30]. Further, the dose excreted in series [16] is 2.7%.
